The values below come from ChEMBL document CHEMBL1765030, “Discovery and preclinical evaluation of a novel class of cytotoxic propynoic acid carbamoyl methyl amides (PACMAs)” (J Med Chem, 2011).

The structures appear in SMILES notation. Activity calls are given as the source filed them. The rule behind the calls is not given here.

As usually defined, the logP is the decadic logarithm of the partition coefficient of the neutral form, usually between octanol and water. Read a high logP as higher lipophilicity. As usually defined, the IC50 is the concentration needed to halve the response being measured.

Data set [1] can be described thus: Octanol-water distribution coefficient, log P of the compound. The class given is physicochemical.
Data set [2] concerns HT-29. Briefly: Cytotoxicity against human HT-29 cells after 72 hrs by MTT assay. The format is functional, cell-based. The note with it: HT-29, 72 h. An outline of the steps: (§1)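 Cells were attached overnight, then continuously exposed to drug for 72 h. MTT (0.5 mg/mL final) was added for 4 h at 37 °C, formazan dissolved in DMSO, and A570 read; all in triplicate. IC50 came from log(concentration) vs % cells killed. Media: RPMI-1640 for HT29, HCT116 p53+/+ and p53−/−, and HEY; DMEM for MDA-MB-435 and UMUC3; all with 10% FBS, 37 °C, 5% CO₂.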
(In general: Formazan colour is commonly taken as a measure of viable cells.)

Data set [3] relates to HCT-116. Briefly: Cytotoxicity against human HCT116 cells […] after 72 hrs by MTT assay. The class given is functional, cell-based. The following applies: HCT-116, 72 h. An outline of the steps: as §1
Data set [4] concerns UMUC3. The experiment in a line: Cytotoxicity against human UM-UC-3 cells after 72 hrs by MTT assay. The format is functional, cell-based. The following applies: UMUC3, 72 h. In outline:
as §1

Data set [5] concerns MDA-MB-435. Briefly: Cytotoxicity against human MDA-MB-435 cells at 1 uM after 24 hrs using crystal violet staining by colony formation assay. The class given is functional, cell-based. An outline of the steps: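 Cells were plated at 1000 per well, attached overnight, and exposed to 1 μM for 24 h. They were then washed and grown in fresh medium for 8–10 days until colonies formed, fixed in 1% glutaraldehyde for 30 min, and stained with 2% crystal violet for 30 min. Vehicle was DMSO.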

In data set [6] the test system is MDA-MB-435. The experiment in a line: Cytotoxicity against human MDA-MB-435 cells after 72 hrs by MTT assay. The format is functional, cell-based. The note with it: MDA-MB-435, 72 h. An outline of the steps: as §1
For data set [7], the system named is MDA-MB-435. Briefly: Increase of mitochondrial superoxide accumulation in human MDA-MB-435 cells at IC50 to 3 times IC50 after 24 hrs by fluorescence microscopic analysis. The format is functional, cell-based. An outline of the steps: (§2)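 Cells were drug-treated at two concentrations for 24 h, then loaded with 5 μM MitoSOX Red for 10 min at 37 °C and washed three times in HBSS. Cells were either viewed by fluorescence microscopy or trypsinized, washed twice in HBSS and read by flow cytometry; untreated cells served as control.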

The test system of data set [8] is 5637. The experiment in a line: Cytotoxicity against human 5637 cells after 72 hrs by MTT assay. The class given is functional, cell-based. The following applies: Homo sapiens, 5637, 72 h.
Data set [9] has as its system HEY. Briefly: Cytotoxicity against human HEY cells after 72 hrs by MTT assay. The class given is functional, cell-based. In outline: as §1
Data set [10] deals with MDA-MB-435. The experiment in a line: Increase of mitochondrial superoxide accumulation in human MDA-MB-435 cells at IC50 to 3 times IC50 after 24 hrs by flow cytometry. The format is functional, cell-based. In outline:
as §2
On the technique in general: In flow cytometry, cells or beads pass a laser one at a time.

In data set [11] the test system is NCI/ADR-RES. The experiment in a line: Cytotoxicity against human NCI/ADR-RES cells after 72 hrs by MTT assay. The format is functional, cell-based.
For data set [12], the system named is HCT-116. Briefly: Cytotoxicity against p53 deficient human HCT116 cells […] after 72 hrs by MTT assay. The class given is functional, cell-based. The note with it: HCT-116, 72 h. An outline of the steps: as §1
Data set [13] relates to MDA-MB-435. The experiment in a line: Increase of reactive oxygen species accumulation in human MDA-MB-435 cells at IC50 to 3 times IC50 after 24 hrs by fluorescence microscopic analysis. The class given is functional, cell-based.
Data set [14] has as its system MDA-MB-435. The experiment in a line: Increase of mitochondrial superoxide accumulation in human MDA-MB-435 cells at 1.5 uM after 24 hrs by fluorescence microscopic analysis. The format is functional, cell-based. In outline: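 MDA-MB-435 cells (DMEM, 10% FBS, 37 °C, 5% CO₂) treated 24 h, then loaded with 5 μM MitoSOX Red mitochondrial superoxide indicator for 10 min at 37 °C; washed three times with HBSS to remove excess dye and viewed under a fluorescence microscope for mitochondrial superoxide staining pattern, compared with untreated cells.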

Turning to `C#CC(=O)N(c1ccccc1)C(C(=O)NC1CCCCC1)c1cccs1` (stereo unspecified), the logP in [1] stood at 3.07. In addition, the IC50 in [2] is more than 10 µM; in data set [3], 14 µM; in data set [4], more than 20 µM; in data set [6], more than 10 µM; in data set [8], 3.5 µM; in data set [9], more than 10 µM. Also, the IC50 is 1.3 µM in data set [11] and more than 20 µM in data set [12]. The result in data set [5], in data set [7] and in data set [10] was Active.
As for `O=C(O)c1ccccc1C1c2cc(Cl)c(O)cc2Oc2cc(O)c(Cl)cc21`, in [13], the outcome was inactive.
Consider `CC(=O)O[C@H]1C(=O)[C@@]2(C)[C@H]([C@H](OC(=O)c3ccccc3)[C@]3(O)C[C@H](OC(=O)[C@H](O)[C@@H](NC(=O)c4ccccc4)c4ccccc4)C(C)=C1C3(C)C)[C@]1(OC(C)=O)CO[C@@H]1C[C@@H]2O` [PACLITAXEL], for which, in data set [1], the logP was determined as 0.54. For the same compound, the outcome in data set [5] was Active. Moreover, in data set [14], the result was inactive.
